{"data": "Results collected from several papers", "target": "Cyclin-G-associated kinase (GAK, Homo sapiens, UniProt O14976)", "One construct used (O14976 1-1311)": "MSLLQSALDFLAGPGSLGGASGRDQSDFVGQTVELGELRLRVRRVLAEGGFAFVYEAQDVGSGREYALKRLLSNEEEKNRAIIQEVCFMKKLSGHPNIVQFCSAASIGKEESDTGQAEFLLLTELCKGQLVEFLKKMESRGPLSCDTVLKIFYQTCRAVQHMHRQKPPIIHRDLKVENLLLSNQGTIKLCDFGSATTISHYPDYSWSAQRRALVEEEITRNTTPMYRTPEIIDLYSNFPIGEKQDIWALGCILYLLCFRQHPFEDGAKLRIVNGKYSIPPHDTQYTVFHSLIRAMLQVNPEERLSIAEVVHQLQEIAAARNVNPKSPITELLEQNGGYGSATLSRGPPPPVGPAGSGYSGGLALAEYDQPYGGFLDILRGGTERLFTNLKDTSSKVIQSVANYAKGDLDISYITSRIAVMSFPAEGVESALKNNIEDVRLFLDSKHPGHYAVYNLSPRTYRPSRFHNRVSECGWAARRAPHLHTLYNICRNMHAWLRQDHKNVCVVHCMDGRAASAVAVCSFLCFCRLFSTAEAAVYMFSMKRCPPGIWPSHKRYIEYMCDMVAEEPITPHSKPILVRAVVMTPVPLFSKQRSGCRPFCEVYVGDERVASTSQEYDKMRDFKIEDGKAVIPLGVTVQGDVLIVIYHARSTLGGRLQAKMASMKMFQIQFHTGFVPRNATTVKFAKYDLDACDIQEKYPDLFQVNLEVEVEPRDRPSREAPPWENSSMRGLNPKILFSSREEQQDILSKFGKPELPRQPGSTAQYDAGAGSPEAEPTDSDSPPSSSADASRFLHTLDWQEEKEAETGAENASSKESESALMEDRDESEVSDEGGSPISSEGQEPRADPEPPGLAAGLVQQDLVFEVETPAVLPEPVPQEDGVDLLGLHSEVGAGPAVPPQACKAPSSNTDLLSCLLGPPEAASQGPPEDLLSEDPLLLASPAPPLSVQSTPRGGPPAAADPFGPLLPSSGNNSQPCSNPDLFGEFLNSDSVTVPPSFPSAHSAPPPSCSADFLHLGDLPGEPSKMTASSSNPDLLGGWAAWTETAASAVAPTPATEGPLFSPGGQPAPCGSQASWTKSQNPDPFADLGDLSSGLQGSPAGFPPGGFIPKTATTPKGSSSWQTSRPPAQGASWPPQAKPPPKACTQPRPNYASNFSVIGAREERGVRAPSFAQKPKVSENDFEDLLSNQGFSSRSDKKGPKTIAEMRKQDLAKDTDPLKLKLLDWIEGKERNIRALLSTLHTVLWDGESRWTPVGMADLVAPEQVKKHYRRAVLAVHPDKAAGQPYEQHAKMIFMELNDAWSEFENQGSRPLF", "note": "Each line is one published result; the experiments were not run side by side."}
{"Compound": "CN(C)c1ncc(F)c(-c2cnn3ncccc23)n1", "assay": "binding", "conditions": "1 µM", "remaining binding [%]": 100}
{"Compound": "N#CC1(c2ccccn2)CCN(Cc2cc(C(=O)N3CCCC3)c(=O)n3ccccc23)CC1", "assay": "cell-free assay, competition with immobilised ligand", "conditions": "1 µM", "remaining binding [%]": 100}
{"Compound": "FC(F)(F)Oc1cccc(-c2cnc3ccc(-c4ccncc4)nn23)c1", "assay": "cell-free assay, competition with immobilised ligand", "conditions": "5 µM", "remaining binding [%]": 9.7}
{"Compound": "C[C@@H]1CCN(c2nccc(-c3cnn4ncccc34)n2)C1", "assay": "binding", "conditions": "1 µM", "remaining binding [%]": 40}
{"Compound": "C[C@H](c1ccc(F)cc1)N(Cc1cccc(C(=O)O)c1)C(=O)c1cnc2ccccc2c1", "assay": "cell-free assay, competition with immobilised ligand", "conditions": "1 µM", "remaining binding [%]": 98}
{"Compound": "Nc1ncc2c(n1)-c1c([nH]c3ccc(C#CC4CC4)cc13)CCCC2", "assay": "binding, competition with immobilised ligand", "conditions": "1 µM", "remaining binding [%]": 88}
{"Compound": "O=C(NCC1CCOCC1)c1n[nH]cc1NC(=O)c1c(F)cccc1F", "assay": "binding, competition with immobilised ligand", "conditions": "1 µM", "remaining binding [%]": 88}
{"Compound": "O=C(NCCCN1CCOCC1)c1ccc(Nc2ncc(Cl)c(-c3ccc(Cl)s3)n2)cc1", "assay": "binding, competition with immobilised ligand", "conditions": "1 µM", "remaining binding [%]": 15}
{"Compound": "C[C@@H](c1cccc(C#N)c1)n1cc(Cl)cc(C(N)=O)c1=N", "assay": "cell-free assay, competition with immobilised ligand", "conditions": "1 µM", "remaining binding [%]": 100}
{"Compound": "O=C(c1ccc(Nc2nccc(-c3cc4ccccc4s3)n2)cc1)N1CCC(N2CCCC2)CC1", "assay": "binding, competition with immobilised ligand", "conditions": "1 µM", "remaining binding [%]": 34}
{"Compound": "O=C(O)c1cc(-c2ccc(C3CCNCC3)cc2)c2ccc(-c3ccc(C(F)(F)F)cc3)cc2c1", "assay": "cell-free assay, competition with immobilised ligand", "conditions": "1 µM", "remaining binding [%]": 100}
{"Compound": "C[C@@H](c1ccc(-n2cnc3c(N)ncnc32)cc1)N1CCc2nn(C)c(Cc3ccccc3)c2C1=O", "assay": "binding, competition with immobilised ligand", "conditions": "0.1 µM", "remaining binding [%]": 99}
{"Compound": "COc1ncc2cc3ccccc3nc2c1C#N", "assay": "cell-free assay, competition with immobilised ligand", "conditions": "5 µM", "remaining binding [%]": 87}
{"Compound": "O=C(c1ccc(Nc2ncc(Cl)c(-c3ccc(Cl)s3)n2)cc1)N1CCC(N2CCCC2)CC1", "assay": "binding, competition with immobilised ligand", "conditions": "1 µM", "remaining binding [%]": 23}
{"Compound": "N[C@H]1CCN(c2nccc(-c3cnn4ncccc34)n2)C1", "assay": "binding", "conditions": "1 µM", "remaining binding [%]": 80}
{"Compound": "CNC(=O)[C@@H]1CC[C@@H](n2c(-c3ccc4cnccc4c3)nc3ccc(C(=O)NCc4cccc(C(N)=O)c4)cc32)C1", "assay": "binding, competition with immobilised ligand", "conditions": "1 µM", "remaining binding [%]": 100}
{"Compound": "CC1CCCN1c1nccc(-c2cnn3ncccc23)n1 (stereo not shown)", "assay": "binding", "conditions": "1 µM", "remaining binding [%]": 94}
{"Compound": "COc1cnc(Nc2cccc(S(N)(=O)=O)c2)nc1N1CCN(c2ccccc2)C(=O)C1", "assay": "binding, competition with immobilised ligand", "conditions": "1 µM", "remaining binding [%]": 57}
{"Compound": "CCS(=O)(=O)c1cc2cc(C[C@](O)(CC(C)(C)c3ccc(F)cc3C(N)=O)C(F)(F)F)[nH]c2cn1", "assay": "cell-free assay, competition with immobilised ligand", "conditions": "1 µM", "remaining binding [%]": 100}
{"Compound": "F[C@@H]1CCN(c2nccc(-c3cnn4ncccc34)n2)C1", "assay": "binding", "conditions": "1 µM", "remaining binding [%]": 85}
{"Compound": "Cn1nc(C(F)(F)F)cc1-c1cnc(N2CCc3cc(S(=O)(=O)Nc4c(F)cc(Cl)cc4F)cc(N4CCCC4=O)c32)nc1", "assay": "cell-free assay, competition with immobilised ligand", "conditions": "1 µM", "remaining binding [%]": 94}
{"Compound": "CN(CCCC(F)(F)F)c1nccc(-c2cnn3ncccc23)n1", "assay": "binding", "conditions": "1 µM", "remaining binding [%]": 100}
